Jurkat NFkB inh – lowers PMA/ionomycin-induced NF-kB signal in Jurkat cells; PMA/ionomycin-induced NF-kB luciferase reporter, luminescence; inhibition, % at 4 µM; 330,000 compounds, 0.53% hits; in the data active means inhibition above about 50%
IMP-1 inh – blocks Pseudomonas aeruginosa IMP-1 metallo-beta-lactamase. 290,000 compounds, 0.45% hits. AID 1556. purified IMP-1, nitrocefin hydrolysis, epi-absorbance fluorescence. inhibition, % at 5.6 µM;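 active means inhibition above the mean plus 3 SD of all compounds in the same screening run, cut at about 4.5% in these data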
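System: Purified recombinant IMP-1 metallo-beta-lactamase enzyme | Measured by: Fluorescence quenching readout, ex 480/em 530 nm | Replication: Singlicate | Incubation: 15 min preincubation plus 25 min reaction at 25 °C | Evaluation: Percent inhibition from optical density relative to buffer-blank wells | Benchmarks: DMSO with and without IMP-1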
aSyn 5UTR inh – 5' untranslated region of α-synuclein, MLPCN primary screen; 300,000 compounds, 0.82% hits; alpha-synuclein 5'UTR reporter, inhibitor activity; inhibition, % (tested at 7.5 µM); AID 1813; in the data active means inhibition above about 60%;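 further: H4 neuroglioblastoma cells stably carrying SNCA 5'UTR luciferase fusion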
VIM-2 inhibitor – inhibitors of Pseudomonas aeruginosa VIM-2 metallo-beta-lactamase. inhibition, % at 5.6 µM. 290,000 compounds, 0.89% hits. purified VIM-2, nitrocefin hydrolysis, epi-absorbance fluorescence;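 active means inhibition above the mean of all tested compounds plus 3 SD, cutoff set per screening run, cut at about 7.5% in these data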;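 further: red hydrolysis product quenches plate fluorescence so inhibitors raise well fluorescence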
Mdm2-MdmX inh – human Mdm2/MdmX binding inhibition. O15151+Q00987. SaOS-2 split-luciferase Mdm2/MdmX complementation, luminescence. inhibition, % at 8 µM. 330,000 compounds, 3% hits. AID 485346;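 active means inhibition of at least 50% at 8 µM in the primary screen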
Target sequence (O15151 whole entry, looked up): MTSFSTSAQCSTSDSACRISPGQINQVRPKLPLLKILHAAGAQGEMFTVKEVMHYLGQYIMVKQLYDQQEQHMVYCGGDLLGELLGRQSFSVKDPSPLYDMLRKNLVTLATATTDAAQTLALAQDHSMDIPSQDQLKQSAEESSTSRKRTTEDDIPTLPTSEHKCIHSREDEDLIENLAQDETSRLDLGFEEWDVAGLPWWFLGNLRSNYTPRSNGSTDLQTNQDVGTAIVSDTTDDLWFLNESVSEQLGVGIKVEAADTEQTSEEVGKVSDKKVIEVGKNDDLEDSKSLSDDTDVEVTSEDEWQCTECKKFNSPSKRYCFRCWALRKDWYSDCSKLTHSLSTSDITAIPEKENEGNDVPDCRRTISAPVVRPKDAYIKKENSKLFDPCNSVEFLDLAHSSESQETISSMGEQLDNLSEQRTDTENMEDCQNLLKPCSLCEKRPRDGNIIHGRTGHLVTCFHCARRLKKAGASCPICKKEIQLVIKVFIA
Target sequence (Q00987 whole entry, looked up): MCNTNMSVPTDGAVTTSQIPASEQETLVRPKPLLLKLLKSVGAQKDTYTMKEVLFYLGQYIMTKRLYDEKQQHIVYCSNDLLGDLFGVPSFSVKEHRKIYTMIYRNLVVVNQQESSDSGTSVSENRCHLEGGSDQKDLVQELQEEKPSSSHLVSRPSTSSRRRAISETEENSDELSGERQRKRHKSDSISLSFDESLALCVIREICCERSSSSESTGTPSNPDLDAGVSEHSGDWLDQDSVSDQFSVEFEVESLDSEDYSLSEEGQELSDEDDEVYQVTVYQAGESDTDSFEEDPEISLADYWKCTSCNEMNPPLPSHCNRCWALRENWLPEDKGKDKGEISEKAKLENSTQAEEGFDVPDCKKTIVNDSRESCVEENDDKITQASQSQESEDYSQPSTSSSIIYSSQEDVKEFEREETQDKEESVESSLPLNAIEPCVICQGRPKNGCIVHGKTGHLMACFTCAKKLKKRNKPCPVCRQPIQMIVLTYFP
697 NFkB inh – lowers PMA/ionomycin-induced NF-kB signal in 697 B cells; AID 435022; inhibition, % at 4 µM; 330,000 compounds, 0.33% hits; 697 B-cell NF-kB luciferase reporter, 16 h; in the data active means inhibition above about 35%
697 NFkB conf – inhibitors of the PMA/ionomycin-induced NF-kB reporter in 697 B cells, retest; 697 B-cell NF-kB luciferase, 16 h; 2,000 compounds, 35% hits; AID 449746; shares compounds with 697 NFkB inh; inhibition, % at 4 µM; in the data active means inhibition mostly above about 28%, no sharp cut-off; inactive means mostly below about 22%
Each line names hits and unclear results; the compound was inactive in the other large screens (follow-up assays come after a bar, where shown). Only some compounds are listed: those with a hit (about 4.7% of all), similar ones and a draw of the others.

O=C(c1ccc(N2CCCC2)c([N+](=O)[O-])c1)N1CCc2ccccc2C1	697 NFkB inh 37 (no result: IMP-1 inh, VIM-2 inhibitor) | 697 NFkB conf inactive
O=C(OCC(=O)N1CCCC1=O)c1cc2ccccc2o1	none (no result: IMP-1 inh, aSyn 5UTR inh, VIM-2 inhibitor)
O=C1c2ccccc2C(=O)C1c1ccc2ccccc2n1	aSyn 5UTR inh 94 | 697 NFkB conf inactive
CC(OC(=O)CNC(=O)c1ccc(Cl)cc1)C(=O)NC1CCCCC1C (configuration not stated)	none (no result: IMP-1 inh, VIM-2 inhibitor)
O=C(O)c1cc(O)ccc1NC(=O)C(c1ccccc1)c1ccccc1	none
COCCN(C(=O)COC(=O)CSc1ccc(Cl)cc1)c1c(N)n(CC(C)C)c(=O)[nH]c1=O	none (no result: IMP-1 inh, aSyn 5UTR inh, VIM-2 inhibitor)
COc1ccc(/C=N/NC(=O)c2nc(-c3ccccc3)cc(-c3ccccc3)n2)cc1	none
O=[N+]([O-])c1ccc(SCCO)nc1SCCO	none
COc1ccccc1NC(=O)C(C)Sc1nc2ccccc2c(=O)n1CC1CCCO1 (configuration not stated)	none (no result: IMP-1 inh, VIM-2 inhibitor)
CN(C)CCn1c(=O)n(-c2ccc(F)cc2)c(=O)c2c3c(sc21)CCCCC3	none
Cc1cc(C)n2nc(-c3ccco3)nc2n1	none
COc1cc(-c2c(C(C)=O)c(C)nc3c2C(=O)c2ccccc2-3)cc(OC)c1OC	none
NC(=O)c1c(NC(NC(=O)c2ccco2)(C(F)(F)F)C(F)(F)F)sc2c1CCCC2	697 NFkB inh 39 | 697 NFkB conf inactive
CN(C)c1nnnn1-c1ccc(OC(F)(F)F)cc1	none
NC(=O)c1c(NC(=O)c2ccncc2)sc2c1CCCCCC2	none
N/C(=N\OC(=O)c1ccc(Cl)cc1)c1[nH]ncc1Br	none | 697 NFkB conf inactive
CC(=O)c1c(C)[nH]c(C(=O)CSc2nnc(-c3cccs3)n2Cc2ccccc2)c1C	none
CCCc1ccc(-c2cc(C(=O)N3CCN(c4ccccn4)CC3)c3ccccc3n2)cc1	none | 697 NFkB conf inactive
COc1cnc(-c2ccccn2)nc1Sc1ccccc1	none
O=C(Oc1cccc(/C=N/Nc2nc(N3CCOCC3)nc(N3CCOCC3)n2)c1)c1ccco1	697 NFkB inh 44 | 697 NFkB conf 25
Cc1ccc(CSc2nnc(SCC(=O)N/N=C/C=C/c3ccccc3[N+](=O)[O-])s2)cc1	aSyn 5UTR inh 89, 697 NFkB inh 66 | 697 NFkB conf 55
Cn1c(-c2ccccc2)c(C=O)c2ccccc21	none
CNCc1sccc1C	none
Cc1ccc2c(c1)COc1c3ccc(C(=O)NCCO)cc3nn1-2	none (no result: IMP-1 inh, VIM-2 inhibitor) | 697 NFkB conf inactive
COc1ccc(-n2nc(C(=O)NCC(=O)NCC3CCCO3)c3ccccc3c2=O)cc1Cl (configuration not stated)	none (no result: aSyn 5UTR inh)
O=C(Nc1ccccc1)c1cccc(N2C(=O)C3C4CC(C(Br)C4Br)C3C2=O)c1 (configuration not stated)	none
COc1ccc(NC(=O)[C@@H]2CC=C[C@@H]3CCN(C4CCCCC4)C(=O)[C@@H]32)cc1	697 NFkB inh 36 (no result: IMP-1 inh, VIM-2 inhibitor) | 697 NFkB conf inactive
Cc1ccc(SCC(=O)OCC(=O)NC(C)c2ccc(Br)cc2)cc1 (configuration not stated)	none
Cc1csc(NC(=O)c2cc3ccccc3o2)n1	697 NFkB inh 36 (no result: IMP-1 inh, aSyn 5UTR inh, VIM-2 inhibitor) | 697 NFkB conf inactive
O=C(Nc1ccccc1Cl)Oc1ccc(Cl)cc1Cl	none
CC1Cc2ccccc2N1S(=O)(=O)c1cnc(Cl)c(Cl)c1 (configuration not stated)	697 NFkB inh 45 | 697 NFkB conf 33
COc1ccccc1NC(=O)Cn1cncc1-c1ccc([N+](=O)[O-])cc1	none
O=C(NNC(=O)c1ccc(S(=O)(=O)N2CCCCC2)cc1)c1ccc(F)cc1	none
Cc1cccc(N=Nc2c(O)[nH]c3ccc(Br)cc23)c1	none
Cc1ccc(-c2nn3c(C)nnc3c3ccccc23)cc1S(=O)(=O)NCc1ccco1	697 NFkB inh 43 | 697 NFkB conf 43
Cn1c(N2CCN(C(c3ccccc3)c3ccccc3)CC2)nc2ccccc21	none
Cc1csc(NC(=O)c2ccc(C)c([N+](=O)[O-])c2)n1	none | 697 NFkB conf inactive
CCN(CC)CCNC(=O)c1ccc(NC(=O)c2ccc(S(=O)(=O)N3CCCCCC3)cc2)cc1	none (no result: IMP-1 inh, VIM-2 inhibitor)
CCOC(=O)C(C)c1n[nH]c(=O)c2ccccc12 (configuration not stated)	697 NFkB inh 38 | 697 NFkB conf inactive
CC(C)CNc1nnnc2c1sc1nc(N3CCOCC3)c3c(c12)CC(C)(C)SC3	none
Cc1ccc2c(c1)COc1c3ccc(C(=O)N[C@@H](C)CO)cc3nn1-2	none (no result: IMP-1 inh, VIM-2 inhibitor) | 697 NFkB conf inactive
O=C(O)Cc1ccc(S(=O)(=O)Nc2ccccc2C(=O)O)cc1	none
CC(=O)Nc1ccc(Nc2c3c4c(cccc4n(C)c2=O)C(=O)c2ccccc2-3)cc1	aSyn 5UTR inh inconclusive
CC1(C)CC(=O)C(N=Nc2cccc(S(=O)(=O)N3CCOCC3)c2)=C(O)C1	aSyn 5UTR inh inconclusive, 697 NFkB inh 38 | 697 NFkB conf inactive
Cn1c(=O)[nH]c(=O)c2c1nc(N1CCOCC1)n2CCSc1nnnn1-c1ccccc1	697 NFkB inh 38 | 697 NFkB conf inactive
CCC(NC(=O)CCc1c(C)c2cc3c4c(oc3cc2oc1=O)CCCC4)C(=O)O (configuration not stated)	697 NFkB inh 49 | 697 NFkB conf inactive
Cc1cccc(NC(=O)CCS(=O)(=O)c2cc3c(cc2Cl)NC(=O)CO3)c1	none
Cc1ccc(NC(=S)N2CCN(c3ccccc3F)CC2)c(C)c1	none
COC(=O)c1ccccc1NC(=S)NC(=O)c1ccc2c(c1)OCO2	697 NFkB inh 46 | 697 NFkB conf inactive
Cc1coc(=N)n1CC(=O)c1ccc(Cl)cc1	none (no result: aSyn 5UTR inh)
Cc1c(NC(=O)c2ccc3ncccc3c2)c(=O)n(-c2ccccc2)n1C	none
O=C(c1cccc(S(=O)(=O)N2CCOCC2)c1)N1CCCC1	697 NFkB inh 36 | 697 NFkB conf inactive
Cc1cc(OC(=O)c2ccccc2Cl)cc(=O)n1C	697 NFkB inh 39 | 697 NFkB conf 47
O=C(NCCc1ccc(Cl)cc1)C1CCCN(S(=O)(=O)c2cnc[nH]2)C1 (configuration not stated)	none
COc1ccccc1CCC(=O)N(C)CC(=O)Nc1ccc(Cl)c(C(F)(F)F)c1	none
O=C(c1ccc(S(=O)(=O)N2CCCCC2)cc1)N1CCN(c2ccccc2)CC1	none
O=C(O)CCSc1nc2ccccc2s1	697 NFkB inh 40 | 697 NFkB conf 35
Cn1cccc1C(=O)OCc1csc(-c2ccccc2)n1	none | 697 NFkB conf inactive
CCOC(=O)N1CCN(c2ncnc3c2[nH]c2ccc(OC)cc23)CC1	697 NFkB inh 37 | 697 NFkB conf 38
CCOC(=O)c1cnc(NCc2ccccc2)nc1C	none
C/C(=N\NC(=O)c1c(Cl)cnn1C)c1cccc(NC(=O)c2ccc(C)cc2)c1	none
COc1ccc(NC(=O)c2ccc(COc3ccccc3Br)o2)cc1OC	697 NFkB inh 43 | 697 NFkB conf inactive
CCCCCOc1ccc(C(=O)Nc2ccc(S(=O)(=O)Nc3cc(C)on3)cc2)cc1	none
